Data from ChEMBL document CHEMBL5321262, “Antiviral Activity of Cannabidiolic Acid and Its Methyl Ester against SARS-CoV-2” (J Nat Prod, 2023).
Active and inactive are the calls of the source. No cut-off for these calls is given here.

Experiments:
[1] = test system: SARS-CoV-2; experiment: Antiviral activity against SARS-CoV-2 Italian strain PV10734 infected in African green monkey Vero E6 cells assessed as reduction in virus-induced cytopathic effect preincubated with virus for 1 hr followed by infection with cells and measured after 72 hrs by microscopic analysis; type: functional, organism-based; conditions: Severe acute respiratory syndrome coronavirus 2, time 73.0 hrs
[2] = Cytotoxicity against African green monkey Vero E6 cells measured after 72 hrs by LDH assay; type: toxicity, cell-based, Vero C1008; conditions: chlorocebus sabaeus
In short: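 Vero E6 seeded at 2 × 10^4 cells/well and held overnight at 37 °C, 5% CO2. Compounds added at final 2.3–300.0 µM (8 two-fold steps) with DMSO fixed at 0.5% v/v. After 72 h, LDH-WST read-out at 490 nm, with % cytotoxicity taken against DMSO control. CC50 from nonlinear dose–response regression.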

[3] = test system: SARS-CoV-2; experiment: Antiviral activity against SARS-CoV-2 Italian strain PV10734 infected in African green monkey Vero E6 cells assessed as reduction in virus titers of progeny virus in supernatant measured after 72 hrs by CPE assay; type: functional, organism-based; conditions: Severe acute respiratory syndrome coronavirus 2, PV10734, Vero C1008, 72 h
[4] = test system: SARS-CoV-2; experiment: Antiviral activity against SARS-CoV-2 Italian strain PV10734 infected in African green monkey Vero E6 cells assessed as reduction in viral replication at 37.5 uM measured at 72 hrs post-infection by qRT-PCR analysis; type: functional, organism-based; conditions: Severe acute respiratory syndrome coronavirus 2
[5] = Stability of compound in African green monkey Vero E6 cell lysates assessed as decarboxylation at 37.5 uM measured upto 30 mins by UHPLC-HRMS analysis; type: ADME, subcellular; conditions: chlorocebus sabaeus, vero c1008, 0.5 h
[6] = test system: SARS-CoV-2; experiment: Antiviral activity against SARS-CoV-2 Italian strain PV10734 infected in African green monkey Vero E6 cells assessed as reduction in virus-induced cytopathic effect at 37.5 uM preincubated with virus for 1 hr followed by infection with cells and measured after 72 hrs by microscopic analysis; type: functional, organism-based; conditions: Severe acute respiratory syndrome coronavirus 2, time 73.0 hrs
[7] = test system: SARS-CoV-2; experiment: Antiviral activity against SARS-CoV-2 Italian strain PV10734 infected in African green monkey Vero E6 cells assessed as inhibition of virus titers of progeny virus in supernatant at 37.5 uM measured after 72 hrs by CPE assay relative to control; type: functional; conditions: Severe acute respiratory syndrome coronavirus 2, PV10734, Vero C1008
[8] = Stability of compound in cell culture media at 37.5 uM measured upto 30 mins by UHPLC-HRMS analysis; type: physicochemical; conditions: 0.5 h
[9] = Stability of compound in African green monkey Vero E6 cell lysates assessed as decarboxylation at 75 uM measured upto 30 mins by UHPLC-HRMS analysis; type: ADME, subcellular; conditions: chlorocebus sabaeus, vero c1008, 0.5 h
[10] = test system: SARS-CoV-2; experiment: Antiviral activity against SARS-CoV-2 Italian strain PV10734 infected in African green monkey Vero E6 cells assessed as inhibition of virus titers of progeny virus in supernatant at 75 uM measured after 72 hrs by CPE assay relative to control; type: functional; conditions: Severe acute respiratory syndrome coronavirus 2, PV10734, Vero C1008
[11] = test system: SARS-CoV-2; experiment: Antiviral activity against SARS-CoV-2 Italian strain PV10734 infected in African green monkey Vero E6 cells assessed as reduction in virus-induced cytopathic effect at 75 uM preincubated with virus for 1 hr followed by infection with cells and measured after 72 hrs by microscopic analysis; type: functional, organism-based; conditions: Severe acute respiratory syndrome coronavirus 2, time 73.0 hrs
[12] = test system: SARS-CoV-2; experiment: Antiviral activity against SARS-CoV-2 Italian strain PV10734 infected in African green monkey Vero E6 cells assessed as reduction in viral replication at 75 uM measured at 72 hrs post-infection by qRT-PCR analysis; type: functional, organism-based; conditions: Severe acute respiratory syndrome coronavirus 2

Compound	Activity [1]	CC50 at 72 h [2] [µM]	also measured
CCCc1cc(O)c(C/C=C(\C)CCC=C(C)C)c(O)c1	inactive	58.1	–
C=C(C)[C@@H]1CCC(C)=C[C@H]1c1c(O)cc(CCCCC)c(C(=O)OC)c1O	–	52.4	IC50 [3]: 18.4 µM; Activity [4]: Active; Stability [5]: Stable; Activity [6]: Active; inhibition at 37.5 µM [7]: > 90%; Stability [8]: Stable
CCCCCc1cc(O)c2c(c1)OC(C)(CCC=C(C)C)C=C2 (stereo not given) [CANNABICHROMENE]	inactive	59.3	–
C=C(C)[C@@H]1CCC(C)=C[C@H]1c1c(O)cc(CCCCC)c(C(=O)O)c1O [CANNABIDIOLIC ACID]	–	119	IC50 [3]: 42.7 µM; Stability [9]: Unstable; inhibition at 75 µM [10]: > 90%; Activity [11]: Active; Activity [12]: Active
C=C(C)[C@@H]1CCC(C)=C[C@H]1c1c(O)cc(CCCCC)cc1O [CANNABIDIOL]	inactive	28.9	–
C=C(C)[C@@H]1CCC(C)=C[C@H]1c1c(O)cc(CCC)cc1O [CANNABIDIVARIN]	inactive	26	–
CCCCCc1cc(O)c(C/C=C(\C)CCC=C(C)C)c(O)c1C(=O)O [CANNABIGEROLIC ACID]	inactive	43.9	–
CCCCCc1cc(O)c(C/C=C(\C)CCC=C(C)C)c(O)c1 [CANNABIGEROL]	inactive	58	–
